# SENP1 FRET inh: human SENP1 catalytic domain inhibitors, primary screen, biochemical, FRET, uHTS. Sentrin-specific protease 1 (Homo sapiens), Q9P0U3. recombinant SENP1 catalytic domain, CyPet-SUMO1-YPet FRET cleavage. inhibition, % at 10 µM. 360,000 tested, 0.21% active. AID 624204, 2012;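 active means inhibition at least 30% at 10 µM, raw YFP signal under a set limit, fluorescence ratio 0.5 to 1.5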;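 further: 0% = enzyme with DMSO and 100% = no enzyme wells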
#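 Test system: recombinant human SENP1 catalytic domain, His6-tagged / Medium: pH 8 Tris buffer with EDTA, NaCl, BME, BSA, NP40, catalase / Also added: SUMO1 FRET substrate flanked by Cypet and Ypet, 25 nM / Times: 50 min reaction at room temperature / Signal: FRET, CFP and YFP emission / Control set: no-enzyme low control and enzyme-plus-DMSO high control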
# SENP8 block-1: human SENP8 protease inhibitors, primary screen, biochemical, fluorescence, Nedd8 protein substrate, uHTS; Sentrin-specific protease 8 (Homo sapiens), Q96LD8; recombinant SENP8; inhibition, % at 20 µM; 360,000 tested, 0.64% active; AID 602440, 2012; in the data active means inhibition mostly above about 40%, no sharp cut-off; inactive means mostly below about 27%
# SENP8 block-2: SENP8 protease inhibitors, primary screen, biochemical, luminescence | Sentrin-specific protease 8 (Homo sapiens), Q96LD8 | purified SENP8, Z-RLRGG-aminoluciferin cleavage | inhibition, % at 10 µM | 330,000 tested, 1.2% active; in the data active means inhibition above about 50%
# SENP7 block: SENP7 protease inhibitors, primary screen, biochemical, luminescence, uHTS | recombinant SENP7, Z-RLRGG-aminoluciferin luminescence, 40 min | inhibition, % at 5 µM | 330,000 tested, 1.5% active;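 active means inhibition above about 50% at the single test dose, limit read from the data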;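 further: plate controls were DMSO with enzyme for no effect and no enzyme buffer wells for full effect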
# Target sequence (Q9BQF6 706-1050 limits assumed): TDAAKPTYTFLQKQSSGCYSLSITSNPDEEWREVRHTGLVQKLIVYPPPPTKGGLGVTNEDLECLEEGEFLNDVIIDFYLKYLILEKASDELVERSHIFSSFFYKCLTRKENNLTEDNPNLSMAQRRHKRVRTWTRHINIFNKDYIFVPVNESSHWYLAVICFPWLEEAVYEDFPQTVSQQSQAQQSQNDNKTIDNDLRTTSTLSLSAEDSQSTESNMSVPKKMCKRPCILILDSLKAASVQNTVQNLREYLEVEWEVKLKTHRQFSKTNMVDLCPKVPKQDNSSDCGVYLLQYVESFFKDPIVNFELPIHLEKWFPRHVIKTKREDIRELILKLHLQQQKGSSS
# SENP6 block: SENP6 protease inhibitors, primary screen, biochemical, luminescence, uHTS; 330,000 tested, 1.8% active; Recombinant SENP6 catalytic domain, aminoluciferin luminescence; inhibition, % at 10 µM; Sentrin-specific protease 6 (Homo sapiens), Q9GZR1;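 active means inhibition above about 50% at the single tested dose, limit read from the data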;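 further: plate controls were DMSO wells with enzyme for no effect and DMSO wells lacking enzyme for full effect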
# Platelet DG rel: inhibitors of platelet dense granule secretion, primary screen, cell-based, MLPCN, human platelets. human platelet-rich plasma, SFLLRN dense granule ATP release, luminescence. inhibition, %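 (compounds screened at 7.5 µM in platelet-rich plasma)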. 300,000 tested, 0.22% active. AID 1663, 2009;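 active means mean replicate score, as percent of positive control, at or above 50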
# SENP1 conf: human SENP1 catalytic domain inhibitors, confirmation, biochemical, FRET endpoint, single concentration; inhibition, % at 10 µM; recombinant SENP1, CyPet-SUMO1-YPet FRET cleavage; AID 651678, 2012; 520 tested, 34% active; shares compounds with SENP1 FRET inh; in the data active means inhibition mostly above about 35%, no sharp cut-off; inactive means mostly below about 32%;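 further: 0% = enzyme with DMSO and 100% = no enzyme control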
# SENP1 kin conf: human SENP1 catalytic domain inhibitors, confirmation, biochemical, kinetic FRET, single concentration. inhibition, % at 10 µM. AID 651690, 2012. shares compounds with SENP1 FRET inh. recombinant SENP1, CyPet-SUMO1-YPet FRET kinetic cleavage. 520 tested, 26% active; in the data active means inhibition mostly above about 32%, no sharp cut-off; inactive means mostly below about 29%;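 further: 0% = DMSO with enzyme and 100% = no enzyme substrate only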
# The depositor's hits bear a star; . = not tested or not shown. Most compounds without a hit are left out; they make up all but 2.6% or so of the library.
SMILES,SENP1 FRET inh,SENP8 block-1,SENP8 block-2,SENP7 block,SENP6 block,Platelet DG rel,SENP1 conf,SENP1 kin conf
CC(NC(=O)c1ccccc1)C(=O)OCC(=O)c1c(N)n(C)c(=O)n(C)c1=O (stereo not given),0,12,-4,11,-7,.,.,.
Cc1cccc(/C=N/n2c(-c3ccccc3)n[nH]c2=S)c1O,31*,17,5,1,-16,2,-6,13
C[C@H](CO)N1C[C@H](C)[C@@H](CN(C)C(=O)NC2CCCCC2)Oc2c(NC(=O)c3ccncc3)cccc2C1=O,0,14,1,-2,-5,.,.,.
C/C(=N\NC(=O)c1ccc(C)cc1C)c1ccc2c(c1)Nc1ccccc1S2,61*,7,-6,9,0,-6,6,-6
CC(c1ccco1)N(C(=O)c1cccs1)c1ccccn1 (stereo not given),30*,20,-12,-7,3,-4,-6,6
O=C(C1=C(Nc2ccccc2)c2ccccc2S(=O)(=O)N1)c1ccccc1,49*,27,-9,-1,-19,-7,22,24
CCOc1ccccc1N1CCN(CC(=O)N(C)CC(=O)Nc2ccccc2CC)CC1,1,18,.,.,.,.,.,.
Cc1ccnc(SCC(=O)Nc2sccc2C#N)n1,-7,-10,-5,4,-5,0,.,.
O=S(=O)(c1ccc(SCCOc2ccc(Cl)cc2)nc1)N1CCCC1,1,6,3,5,2,.,.,.
CCN1CCN(c2ccc(N3CCN(S(=O)(=O)c4ccc(C)c([N+](=O)[O-])c4)CC3)nn2)CC1,0,-9,-5,-3,-12,-3,.,.
O=C(CCN1C(=O)S/C(=C/c2ccc(F)cc2)C1=O)Nc1ccc(O)c(C(=O)O)c1,2,-268,-2,-2,4,20,.,.
Cc1c(NS(=O)(=O)c2cccs2)cccc1-c1nc2cccnc2s1,-3,-136,-1,-9,9,0,.,.
O=C(Nc1ccc2ccccc2n1)Nc1ccccc1F,-1,14,-2,5,-9,-7,.,.
Cn1c(=O)c2[nH]c(-c3ccccc3Cl)c(O)c2n(C)c1=O,32*,-1,-3,-2,-10,-12,11,16
O=C(Nc1sc2c(c1C(=O)O)CCCCC2)c1cccnc1,-2,-15,23,-1,29,-6,.,.
CCOC(=O)c1c(S(=O)(=O)NCC(=O)Nc2cccc(C)c2)c(C)n(C)c1C,-1,9,-6,3,1,-4,.,.
Nc1nc(N=Nc2ccc(O)cc2)cc(=O)[nH]1,72*,38,.,.,.,.,65*,44*
Cc1cc(C)n2c(NC3CCCC3)c(-c3cccnc3)nc2n1,32*,-28,.,.,.,.,20,10
OC(Cc1cccc(Br)c1)c1ncc(-c2cccc(C(F)(F)F)c2)[nH]1 (stereo not given),2,1,.,.,.,.,.,.
Cn1c(COc2ccccc2O)[n+](C)c2ccccc21,0,-6,6,1,11,.,.,.
CN(C)c1nc(-c2ccc([N+](=O)[O-])cc2)cs1,46*,40,21,45,36,-14,20,25
